In ChEMBL document CHEMBL4118255, “Synthesis and antibacterial evaluation of novel 11-O-aralkylcarbamoyl-3-O-descladinosylclarithromycin derivatives” (2018) one finds MIC data, which are given here for 6 compounds.

What all share (assay type): functional
Experiment [1] has as its system Staphylococcus aureus. In words: Antibacterial activity against erythromycin-susceptible Staphylococcus aureus ATCC 25923 after 24 hrs by […]. The note with it: ATCC 25923, 24 h.
The subject of another experiment is Escherichia coli. In words: Antibacterial activity against penicillin-susceptible Escherichia coli ATCC 25922 incubated for 24 hrs by […]. The note with it: ATCC 25922, 24 h.
In experiment [2] the test system is Streptococcus pyogenes. In words: Antibacterial activity against erythromycin-susceptible Streptococcus pyogenes after 24 hrs […].
In another experiment the test system is Pseudomonas aeruginosa. In words: Antibacterial activity against penicillin-susceptible Pseudomonas aeruginosa ATCC 27853 incubated for 24 hrs by […]. The note with it: ATCC 27853, 24 h.
The next experiment relates to Bacillus subtilis. In words: Antibacterial activity against erythromycin-susceptible Bacillus subtilis ATCC 9372 after 24 hrs by tube-dilution method. The note with it: ATCC 9372, 24 h. In outline: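 MIC by standard NCCLS broth microdilution. Reference macrolides clarithromycin and azithromycin run alongside.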
In experiment [3] the test system is Staphylococcus aureus. In words: Antibacterial activity against methicillin-resistant Staphylococcus aureus ATCC 43300 after 24 hrs by tube-dilution method. The note with it: ATCC 43300, 24 h. In outline:
(§1)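 MIC determined by the NCCLS-recommended standard broth microdilution method against erythromycin-resistant S. pneumoniae strains (A22072 mef, B1 erm, AB11 erm plus mef) and methicillin-resistant S. aureus ATCC43300.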

Experiment [4] relates to Streptococcus pneumoniae. In words: Antibacterial activity against erythromycin-resistant Streptococcus pneumoniae B1 harboring ermB gene after 24 hrs by tube-dilution method. The note with it: B1, 24 h. In outline:
as §1

Experiment [5] relates to Streptococcus pneumoniae. In words: Antibacterial activity against erythromycin-resistant Streptococcus pneumoniae A22072 harboring mefA gene after 24 hrs by […]. The note with it: A22072, 24 h.
The test system of experiment [6] is Streptococcus pneumoniae. In words: Antibacterial activity against erythromycin-resistant Streptococcus pneumoniae AB11 harboring ermB and mefA genes after 24 hrs by tube-dilution method. The note with it: AB11, 24 h. An outline of the steps:
as §1

Experiment [7] relates to Streptococcus pyogenes. In words: Antibacterial activity against erythromycin-resistant Streptococcus pyogenes R1 after 24 hrs by tube-dilution method. The note with it: R1, 24 h.

≈ marks a conversion by molar mass, not a printed value.

`CC[C@H]1OC(=O)[C@H](C)[C@@H](O[C@H]2C[C@@](C)(OC)[C@@H](O)[C@H](C)O2)[C@H](C)[C@@H](O[C@@H]2O[C@H](C)C[C@H](N(C)C)[C@H]2O)[C@](C)(OC)C[C@@H](C)C(=O)[C@H](C)[C@@H](O)[C@]1(C)O` [CLARITHROMYCIN]: the MIC (in general, the least concentration at which growth counts as inhibited) is 0.25 mg/L (≈ 0.334 µM) in the experiment on Staphylococcus aureus [1]; 64 mg/L (≈ 85.6 µM) in the experiment on Escherichia coli; 0.03 mg/L (≈ 0.0401 µM) against Streptococcus pyogenes [2]; 64 mg/L (≈ 85.6 µM) with Pseudomonas aeruginosa; 0.25 mg/L (≈ 0.334 µM) in the experiment on Bacillus subtilis; above 128 mg/L with Staphylococcus aureus [3]. Further, the MIC was above 128 mg/L against Streptococcus pneumoniae [4], 2 mg/L (≈ 2.67 µM) with Streptococcus pneumoniae [5], 128 mg/L (≈ 171 µM) against Streptococcus pneumoniae [6] and above 128 mg/L in the experiment with Streptococcus pyogenes [7].
Regarding `CC[C@H]1OC(=O)[C@H](C)C(=O)[C@H](C)[C@@H](O[C@@H]2O[C@H](C)C[C@H](N(C)C)[C@H]2O)[C@](C)(OC)C[C@@H](C)C(=O)[C@H](C)[C@@H](OC(=O)NCCNC(=O)C#Cc2cccc3ccccc23)[C@]1(C)O`, the MIC with Staphylococcus aureus [1] is 16 mg/L (≈ 18.8 µM); in the experiment on Escherichia coli, above 128 mg/L; against Streptococcus pyogenes [2] it was 0.5 mg/L (≈ 0.587 µM); with Pseudomonas aeruginosa, above 128 mg/L; against Bacillus subtilis, 1 mg/L (≈ 1.17 µM); against Staphylococcus aureus [3], 64 mg/L (≈ 75.1 µM). The MIC was 128 mg/L (≈ 150 µM) against Streptococcus pneumoniae [4], 1 mg/L (≈ 1.17 µM) against Streptococcus pneumoniae [5], 128 mg/L (≈ 150 µM) against Streptococcus pneumoniae [6] and 64 mg/L (≈ 75.1 µM) against Streptococcus pyogenes [7].
In the case of `CC[C@H]1OC(=O)[C@H](C)C(=O)[C@H](C)[C@@H](O[C@@H]2O[C@H](C)C[C@H](N(C)C)[C@H]2O)[C@](C)(OC)C[C@@H](C)C(=O)/C(C)=C/[C@]1(C)O`, the MIC against Staphylococcus aureus [1] was above 128 mg/L; against Escherichia coli it was above 128 mg/L; with Streptococcus pyogenes [2], above 16 mg/L; in the experiment on Pseudomonas aeruginosa it was 64 mg/L (≈ 112 µM); against Bacillus subtilis it was 128 mg/L (≈ 225 µM); against Staphylococcus aureus [3], above 128 mg/L. The MIC with Streptococcus pneumoniae [4] is above 128 mg/L; in the experiment on Streptococcus pneumoniae [5] it was 64 mg/L (≈ 112 µM); against Streptococcus pneumoniae [6], above 128 mg/L; with Streptococcus pyogenes [7] it was above 128 mg/L.
Consider `CC[C@H]1OC(=O)[C@H](C)[C@@H](OC(=O)Cc2cccnc2)[C@H](C)[C@@H](O[C@@H]2O[C@H](C)C[C@H](N(C)C)[C@H]2O)[C@](C)(OC)C[C@@H](C)C(=O)/C(C)=C/[C@]1(C)O`, for which the MIC amounted to 1 mg/L (≈ 1.45 µM) in the experiment on Staphylococcus aureus [1]; 128 mg/L (≈ 185 µM) against Escherichia coli; 0.25 mg/L (≈ 0.362 µM) with Streptococcus pyogenes [2]; 128 mg/L (≈ 185 µM) against Pseudomonas aeruginosa; 1 mg/L (≈ 1.45 µM) in the experiment with Bacillus subtilis; 128 mg/L (≈ 185 µM) against Staphylococcus aureus [3]. The minimal inhibitory concentration (MIC) is 32 mg/L (≈ 46.3 µM) in the experiment with Streptococcus pneumoniae [4], 1 mg/L (≈ 1.45 µM) against Streptococcus pneumoniae [5], 16 mg/L (≈ 23.2 µM) with Streptococcus pneumoniae [6] and 128 mg/L (≈ 185 µM) with Streptococcus pyogenes [7].
Take `CC[C@H]1OC(=O)[C@H](C)[C@@H](O[C@H]2C[C@@](C)(OC)[C@@H](O)[C@H](C)O2)[C@H](C)[C@@H](O[C@@H]2O[C@H](C)C[C@H](N(C)C)[C@H]2O)[C@](C)(O)C[C@@H](C)CN(C)[C@H](C)[C@@H](O)[C@]1(C)O` [AZITHROMYCIN]: the MIC in the experiment on Staphylococcus aureus [1] was 0.25 mg/L (≈ 0.334 µM); with Escherichia coli, 16 mg/L (≈ 21.4 µM); with Streptococcus pyogenes [2], 0.03 mg/L (≈ 0.0401 µM); in the experiment on Pseudomonas aeruginosa, 16 mg/L (≈ 21.4 µM); against Bacillus subtilis, 0.25 mg/L (≈ 0.334 µM); against Staphylococcus aureus [3], above 128 mg/L. Further, the MIC was above 128 mg/L against Streptococcus pneumoniae [4], 4 mg/L (≈ 5.34 µM) in the experiment with Streptococcus pneumoniae [5], above 128 mg/L in the experiment on Streptococcus pneumoniae [6] and above 128 mg/L in the experiment with Streptococcus pyogenes [7].
As to `CC[C@H]1OC(=O)[C@H](C)C(=O)[C@H](C)[C@@H](O[C@@H]2O[C@H](C)C[C@H](N(C)C)[C@H]2O)[C@](C)(OC)C[C@@H](C)C(=O)[C@H](C)[C@@H](OC(=O)NCCNC(=O)C#Cc2ccc(Cl)cc2Cl)[C@]1(C)O`, the MIC against Staphylococcus aureus [1] was 16 mg/L (≈ 18.4 µM); against Escherichia coli, above 128 mg/L; with Streptococcus pyogenes [2], 1 mg/L (≈ 1.15 µM); with Pseudomonas aeruginosa, above 128 mg/L; against Bacillus subtilis it was 1 mg/L (≈ 1.15 µM); with Staphylococcus aureus [3] it was 128 mg/L (≈ 147 µM). Further, the MIC against Streptococcus pneumoniae [4] was found to be 128 mg/L (≈ 147 µM); in the experiment with Streptococcus pneumoniae [5] it was 2 mg/L (≈ 2.3 µM); against Streptococcus pneumoniae [6], 128 mg/L (≈ 147 µM); with Streptococcus pyogenes [7], 128 mg/L (≈ 147 µM).
